Assay results from ChEMBL document CHEMBL1154870, “Synthesis of tropolone derivatives and evaluation of their in vitro neuroprotective activity” (Eur J Med Chem, 2010).

Tests used:
[1] = system: HT-22; assay: Ratio of beta-thujaplicin EC50 to drug EC50 for mouse HT22 cells
[2] = system: HT-22; assay: Neuroprotective activity against glutamate-mediated oxidative stress-induced cell death in mouse HT22 cells assessed as survival after 24 hrs by MTT assay; assay type: functional, cell-based
Outline: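 HT22 cells seeded at 4000/well in DMEM-Hepes-GlutaMAX with 10% FBS. After 24 h, 5 mM glutamate was added with or without test compound in fresh medium for 24 h. Viability was read by MTT formazan (OD 550 minus 670 nm), with DMSO vehicle controls. EC50 was the concentration keeping glutamate-exposed viability at 50% of unexposed cells. Mean ± SEM, ≥3 independent experiments.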

[3] = system: HT-22; assay: Neuroprotective activity against glutamate-mediated oxidative stress-induced cell death in mouse HT22 cells assessed as survival at 10 uM after 24 hrs by MTT assay; assay type: functional
Outline: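 HT22 mouse hippocampal cells seeded at 4000/well in DMEM-Hepes-GlutaMAX with 10% FBS; after 24 h, challenged with 5 mM glutamate plus test compound in fresh medium for 24 h. MTT formazan read as dOD 550–670 nm. % neuroprotection = (CD_vehicle − CD_compound)/CD_vehicle; efficacy classed full/partial/weak as 67–100, 34–66, ≤33%. Mean of ≥3 independent experiments.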

Cc1c(C)c2c(c(C)c1O)CCC(C)(C(=O)N1CCN(Cc3ccc(C(C)C)cc(O)c3=O)CC1)O2 (configuration not stated)
Ratio EC50 [1]: 60
EC50 ([2]; Mus musculus, HT-22, 24 h): 80 nM
Efficacy [3]: 62%

VITAMIN E
EC50 ([2]; ht-22): 200 nM

O=c1cccccc1O [TROPOLONE]
Ratio EC50 [1]: <0.5
EC50 ([2]; Mus musculus, HT-22, 24 h): > 10000 nM

CC(C)c1ccc(CN2CCN(Cc3ccc(C(C)C)cc(O)c3=O)CC2)c(=O)c(O)c1
EC50 ([2]; Mus musculus, HT-22, 24 h): 920 nM

CC(C)c1ccc(CN2CCOCC2)c(=O)c(O)c1
Ratio EC50 [1]: 1.9
EC50 ([2]; Mus musculus, HT-22, 24 h): 2560 nM
Efficacy [3]: 87%

CC(C)c1ccc(CN2CCN(c3ccc([N+](=O)[O-])cc3)CC2)c(=O)c(O)c1
Ratio EC50 [1]: 2.8
EC50 ([2]; Mus musculus, HT-22, 24 h): 1700 nM
Efficacy [3]: 91%

CCOC(=O)N1CCN(Cc2ccc(C(C)C)cc(O)c2=O)CC1
Ratio EC50 [1]: 3.4
EC50 ([2]; Mus musculus, HT-22, 24 h): 1400 nM
Efficacy [3]: 88%

COc1cc(C(C)C)ccc(Cn2cc(Cc3ccccc3)nn2)c1=O
Ratio EC50 [1]: <0.5
EC50 ([2]; Mus musculus, HT-22, 24 h): > 10000 nM
Efficacy [3]: 30%

CC(C)c1cccc(=O)c(O)c1 [HINOKITIOL]
Ratio EC50 [1]: 1
EC50 ([2]; Mus musculus, HT-22, 24 h): 4800 nM
Efficacy [3]: 62%

O=c1c(O)ccccc1CN1CCOCC1
Ratio EC50 [1]: <0.5
EC50 ([2]; Mus musculus, HT-22, 24 h): > 10000 nM

COc1cc(C(C)C)ccc(COc2ccccn2)c1=O
Ratio EC50 [1]: <0.5
EC50 ([2]; Mus musculus, HT-22, 24 h): > 10000 nM

Cc1c(C)c2c(c(C)c1O)CCC(C)(C(=O)NCCN1CCN(Cc3ccc(C(C)C)cc(O)c3=O)CC1)O2 (configuration not stated)
Ratio EC50 [1]: 53
EC50 ([2]; Mus musculus, HT-22, 24 h): 90 nM
Efficacy [3]: 89%

CC(C)c1ccc(CN2CCN(Cc3ccc([N+](=O)[O-])cc3)CC2)c(=O)c(O)c1
Ratio EC50 [1]: 5
EC50 ([2]; Mus musculus, HT-22, 24 h): 960 nM
Efficacy [3]: 100%
